Six compounds from ChEMBL document CHEMBL3272233, “Optical isomers of 2-(2-ethoxyphenoxymethyl)tetrahydro-1,4-oxazine (viloxazine) and related compounds” (1976) can be followed below.

The test system of experiment [1] is Mus musculus. The experiment is described as follows: Sedative activity in po dosed mouse assessed as reduction in locomotor activity during 60 mins period immediately prior to and after dosing. The note with it: 1 h, read-out: MED. The format is functional. In outline: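 Given orally, with doses in mg/kg. The racemate and individual isomers were run by the earlier reported procedure. The value is the minimum effective dose that reduced locomotor activity.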

Experiment [2] deals with Mus musculus. The experiment is described as follows: Antidepressant activity in po dosed mouse assessed as antagonism of reserpine-induced hypothermia dosed 17 hrs after reserpine challenge. The format is functional. The essentials: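 Oral dosing, with doses in mg/kg. The racemate and separated optical isomers were tested by the previously published method. Potency is expressed as the ED10 for antagonism of reserpine-induced hypothermia.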

Bounds are passed on as bounds.

Regarding `COc1cccc(OCC2CNCCO2)c1` (racemic), in the experiment on Mus musculus [1], the minimal effective dose worked out at 3 mg/kg. The ED10 with Mus musculus [2] is greater than 100 mg/kg.
In the same order, the values of `COc1cccc(OC[C@H]2CNCCO2)c1` are 30 mg/kg and greater than 100 mg/kg.
The corresponding values for `CCOc1ccccc1OC[C@@H]1CNCCO1` [(S)-VILOXAZINE] are 1 mg/kg and 0.1 mg/kg.
For the compound `COc1cccc(OC[C@@H]2CNCCO2)c1`, the minimal effective dose in the experiment with Mus musculus [1] turned out to be 1 mg/kg. Further, the ED10 with Mus musculus [2] was greater than 100 mg/kg.
The corresponding values for `CCOc1ccccc1OCC1CNCCO1` (racemic) [VILOXAZINE] are 3 mg/kg and 0.3 mg/kg.
In the same order, the values of `CCOc1ccccc1OC[C@H]1CNCCO1` [(R)-VILOXAZINE] are 30 mg/kg and 1 mg/kg.
